Experimental data: paper PMC6361670 (Small (Weinheim an der Bergstrasse, Germany), 2018)

What was measured:
[1] = system: subcutaneous MDA-MB-231 tumor xenografts; assay: Whole body and ex vivo fluorescence imaging of NP distribution; assay type: in vivo, female athymic nude mice; details: ICG-labeled, tail vein, imaged over 24 h
HUVECs = assay: Cytotoxicity of QA-NH2 on HUVECs; assay type: cell-based, human; details: 1 nM to 1 mM, 24 h, MTT
Method in brief: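 HUVECs were seeded at 10,000 cells per well on rat-tail collagen I; one group was pre-activated with 10 ng/mL TNF-α for 4 h. Test compound was added at 1 nM to 1 mM for 24 h. MTT (75 μg) was then added for 4 h, formazan was dissolved in 50% DMF/20% SDS at pH 5, and absorbance was read at 562 nm.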

[2] = system: E/P-selectin on activated HUVECs; assay: Competitive inhibition of FITC-labeled QA-NP binding to activated HUVECs; assay type: cell-based, human; details: 30 min pre-incubation; flow cytometry
Method in brief: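 HUVECs (passage 4, EGM-2, on rat-tail collagen I) were activated with 10 ng/mL TNF-α for 4 h. Free ligand, anti-E-selectin or anti-P-selectin antibody, or unlabeled nanoparticles were pre-incubated for 30 min. FITC-labeled particles (0.2 mg/mL) were then added for 2 h at 37 °C. Cells were washed twice with PBS, trypsinized, resuspended in cold PBS, and read for FL-1 fluorescence (488/525 nm).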

Row | SMILES | tumor fluorescence in whole body imaging [1] | effect on HUVEC proliferation (HUVECs) | QA-NP binding to activated HUVECs after pre-treatment with competitor [2]
1 | CC1(C)C(/C=C/C=C/C=C/C=C2\N(CCCCS(=O)(=O)O)c3ccc4ccccc4c3C2(C)C)=[N+](CCCCS(=O)(=O)[O-])c2ccc3ccccc3c21 [free ICG, indocyanine green] | did not show fluorescence in tumors at all time points | – | –
2 | Nc1cc(NC(=O)[C@]2(O)C[C@@H](O)[C@@H](O)[C@H](O)C2)cc(C(=O)O)c1 [QA-NH2, 3-amino-5-((1S,3R,4S,5R)-1,3,4,5-tetrahydroxycyclohexane-1-carboxamido)benzoic acid] | – | no adverse effects | reduced
